Experimental data reported in ChEMBL document CHEMBL1123328, “Catechol estrogens of the 1,1,2-triphenylbut-1-ene type: relationship between structure, estradiol receptor affinity, estrogenic and antiestrogenic properties, and mammary tumor inhibiting activities” (1986).

How the values were obtained:
[1] = molecular target: T1, Estrogen receptor (Mus musculus) (UniProt O08537+P19785); assay: […] estrogenic effect in immature mice at 500 ug; type: functional
How it was run: (§1)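 Uterotrophic assay in immature female NMRI mice (10–12 g at start; 10 per group). Test compound in olive oil given sc daily for three consecutive days. Uteri removed 24 h after the last injection, fixed in Bouin's solution, dried and weighed. Estrogenic effect read as stimulation of uterine growth.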

Mus musculus [2] = assay: (§2) In vivo inhibition of hormone-dependent MXT mammary tumor in mice; type: functional
How it was run: (§3)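 MXT tumor pieces (~2 mm3) implanted sc into female 8-week-old BDF1 mice, randomized into groups of 10. From day 1 after transplant, compound in olive oil given sc 3 times weekly (equimolar doses) for 6 weeks. Tumors excised and weighed. T/C % = treated/solvent-control tumor weight × 100 (mean of 10); uterus T/C also recorded.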

Mus musculus [3] = assay: as §2; type: functional; how it was run: as §3; remark: listed apart in the source
[4] = molecular target: T1, Estrogen receptor (Mus musculus); assay: In vivo anti-estrogenic effect in immature mice at 100 ug; type: functional, organism-based
How it was run: (§4)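 Antiuterotrophic assay in immature female NMRI mice (10–12 g; 10 per group) with estrone-stimulated uterine growth. Test compound in olive oil given sc daily for 3 consecutive days. Uteri taken 24 h after the final dose, Bouin-fixed, dried and weighed. Antiestrogenic effect measured as inhibition of the estrone-driven uterine growth.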

[5] = molecular target: T1, Estrogen receptor (Mus musculus); assay: In vivo anti-estrogenic effect in immature mice at 5 ug; type: functional, organism-based; how it was run: as §4
[6] = molecular target: T1, Estrogen receptor (Mus musculus); assay: In vivo anti-estrogenic effect in immature mice at 0.5 ug; type: functional, organism-based; how it was run: as §4
[7] = molecular target: T1, Estrogen receptor (Mus musculus); assay: […] estrogenic effect in immature mice at 1 ug; type: functional; how it was run: as §1

T1 sequence (O08537 whole entry, looked up): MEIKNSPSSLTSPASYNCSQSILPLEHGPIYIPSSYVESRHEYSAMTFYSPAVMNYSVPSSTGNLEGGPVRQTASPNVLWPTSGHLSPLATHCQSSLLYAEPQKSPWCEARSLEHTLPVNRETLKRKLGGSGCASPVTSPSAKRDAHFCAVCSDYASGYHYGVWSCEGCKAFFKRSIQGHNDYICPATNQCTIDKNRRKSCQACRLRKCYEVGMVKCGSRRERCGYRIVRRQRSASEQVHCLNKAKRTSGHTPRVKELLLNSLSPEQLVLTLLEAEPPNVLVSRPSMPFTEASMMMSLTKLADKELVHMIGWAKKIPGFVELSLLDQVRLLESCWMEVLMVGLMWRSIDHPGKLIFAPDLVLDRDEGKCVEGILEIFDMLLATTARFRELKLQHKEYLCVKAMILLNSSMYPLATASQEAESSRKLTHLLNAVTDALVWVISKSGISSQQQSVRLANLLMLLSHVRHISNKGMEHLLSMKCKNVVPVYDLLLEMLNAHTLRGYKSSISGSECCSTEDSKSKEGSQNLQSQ
T1 sequence (P19785 whole entry, looked up): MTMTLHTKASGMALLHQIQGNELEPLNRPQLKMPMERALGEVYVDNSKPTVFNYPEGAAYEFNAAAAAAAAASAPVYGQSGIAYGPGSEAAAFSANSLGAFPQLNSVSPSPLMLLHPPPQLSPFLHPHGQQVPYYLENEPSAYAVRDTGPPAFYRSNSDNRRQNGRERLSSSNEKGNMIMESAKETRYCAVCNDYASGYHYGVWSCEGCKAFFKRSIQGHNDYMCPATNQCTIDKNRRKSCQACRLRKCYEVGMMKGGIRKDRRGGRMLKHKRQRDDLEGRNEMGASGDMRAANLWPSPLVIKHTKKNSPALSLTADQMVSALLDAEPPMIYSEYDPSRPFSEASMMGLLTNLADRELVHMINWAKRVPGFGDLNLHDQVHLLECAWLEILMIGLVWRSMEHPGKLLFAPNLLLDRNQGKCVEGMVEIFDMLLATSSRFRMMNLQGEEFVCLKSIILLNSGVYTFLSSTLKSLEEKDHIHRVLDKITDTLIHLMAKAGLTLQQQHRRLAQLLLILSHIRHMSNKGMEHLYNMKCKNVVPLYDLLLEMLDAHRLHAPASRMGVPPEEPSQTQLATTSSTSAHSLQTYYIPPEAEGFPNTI

estrogenic effect [1] [%] | inhibition [4] [%] | inhibition [5] [%] | inhibition [6] [%] | inhibition [7] [%] | Structure (SMILES) | T/C (Mus musculus [2]) [%] | T/C (Mus musculus [3]) [%]
66 |  |  |  |  | CC/C(=C(/c1ccccc1)c1ccc(OC(C)=O)c(OC(C)=O)c1)c1ccccc1 | 17 | 106
 | 61 |  |  |  | CCC(=C(c1ccc(OC(C)=O)cc1)c1ccc(OC(C)=O)c(OC(C)=O)c1)c1ccccc1 |  | 
63 |  | 53 |  |  | CC/C(=C(\c1ccccc1)c1cccc(OC(C)=O)c1)c1ccc(OC(C)=O)c(OC(C)=O)c1 | 30 | 87
77 |  |  |  |  | CC/C(=C(\c1ccccc1)c1ccc(OC(C)=O)c(OC(C)=O)c1)c1ccccc1 | 19 | 107
 |  |  | 38 |  | CC/C(=C(\c1ccc(OC(C)=O)cc1)c1ccc(OC(C)=O)c(OC(C)=O)c1)c1ccccc1 | 23 | 125
 |  |  |  | 18 | CCC(=C(c1ccccc1)c1ccccc1)c1ccc(OC(C)=O)c(OC(C)=O)c1 | 9 | 115
61 |  |  |  |  | CC/C(=C(/c1ccccc1)c1cccc(OC(C)=O)c1)c1ccc(OC(C)=O)c(OC(C)=O)c1 | 2 | 123

Continued, compound first:

Structure (SMILES) | estrogenic effect [1] [%] | inhibition [4] [%] | inhibition [5] [%] | inhibition [6] [%] | inhibition [7] [%] | T/C (Mus musculus [2]) [%] | T/C (Mus musculus [3]) [%]
CC/C(=C(\c1ccccc1)c1ccc(OC(C)=O)c(OC(C)=O)c1)c1ccc(OC(C)=O)cc1 |  |  |  |  |  | 40 | 113
CC/C(=C(/c1ccccc1)c1ccc(OC(C)=O)c(OC(C)=O)c1)c1ccc(OC(C)=O)c(OC(C)=O)c1 | 67 |  |  |  |  | 84 | 99
CC/C(=C(\c1ccccc1)c1ccc(OCCN(C)C)cc1)c1ccccc1 [TAMOXIFEN] |  |  |  |  |  | 10 | 92
CC/C(=C(/c1ccccc1)c1ccc(OC(C)=O)cc1)c1ccc(OC(C)=O)c(OC(C)=O)c1 |  |  |  |  |  | 2 | 183
CC/C(=C(/c1ccccc1)c1ccc(OC(C)=O)c(OC(C)=O)c1)c1cccc(OC(C)=O)c1 |  |  |  |  |  | 35 | 103
CC/C(=C(\c1ccccc1)c1ccc(OC(C)=O)c(OC(C)=O)c1)c1ccc(OC(C)=O)c(OC(C)=O)c1 | 77 |  |  |  |  | 75 | 90
CCC(=C(c1ccc(OC(C)=O)c(OC(C)=O)c1)c1ccc(OC(C)=O)c(OC(C)=O)c1)c1ccccc1 | 13 | 54 |  |  |  | 134 | 107
CC/C(=C(\c1ccccc1)c1ccc(OC(C)=O)c(OC(C)=O)c1)c1cccc(OC(C)=O)c1 |  |  |  |  |  | 82 | 115
CC/C(=C(/c1ccc(OC(C)=O)cc1)c1ccc(OC(C)=O)c(OC(C)=O)c1)c1ccccc1 |  |  |  | 0 |  | 44 | 99
CC/C(=C(\c1ccccc1)c1ccc(OC(C)=O)cc1)c1ccc(OC(C)=O)c(OC(C)=O)c1 |  |  |  |  |  | 1 | 195
CC/C(=C(/c1ccccc1)c1ccc(OC(C)=O)c(OC(C)=O)c1)c1ccc(OC(C)=O)cc1 |  |  |  |  |  | 22 | 113
